# Test results: ChEMBL document CHEMBL1123503, “Synthesis and biological activity of 3-amino-5-(3,5-diamino-6-chloropyrazin-2-yl)-1,2,4-oxadiazole: an amiloride prodrug” (1986)
# Assays:
# [1] = tested on: Rattus norvegicus; assay: Compound was evaluated for diuretic activity determined by the ability to induce electrolytic excretion (K+) at a time period of 0-24 hr for dose 3 mg/kg; assay type: functional, Urine
# How it was run: (§1)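 Female Sprague-Dawley rats weighing 160-170 g were dosed orally at 3, 9, 27 or 81 mg/kg, housed three per cage, with three cages per dose. Urinary Na+, K+ and Cl- (mequiv × 100) and urine volume (mL) were measured over 0-5 h and 0-24 h after dosing. A placebo group was run alongside.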
# [2] = tested on: Rattus norvegicus; assay: Compound was evaluated for diuretic activity determined by the ability to induce electrolytic excretion (K+) at a time period of 0-24 hr for dose 81 mg/kg; assay type: functional, Urine; parameters: unit: mequiv × 100; how it was run: as §1
# [3] = tested on: Rattus norvegicus; assay: Compound was evaluated for diuretic activity determined by the ability to induce electrolytic excretion (K+) at a time period of 0-24 hr for dose 9 mg/kg; assay type: functional, Urine; how it was run: as §1
# [4] = tested on: Rattus norvegicus; assay: Compound was evaluated for diuretic activity determined by the ability to induce electrolytic excretion (K+) at a time period of 0-5 hr for dose 27 mg/kg; assay type: functional, Urine; how it was run: as §1
# [5] = tested on: Rattus norvegicus; assay: Compound was evaluated for diuretic activity determined by the ability to induce electrolytic excretion (K+) at a time period of 0-5 hr for dose 3 mg/kg; assay type: functional, Urine; how it was run: as §1
# [6] = tested on: Rattus norvegicus; assay: Compound was evaluated for diuretic activity determined by the ability to induce electrolytic excretion (K+) at a time period of 0-5 hr for dose 81 mg/kg; assay type: functional, Urine; how it was run: as §1
# [7] = tested on: Rattus norvegicus; assay: Compound was evaluated for diuretic activity determined by the ability to induce electrolytic excretion (K+) at a time period of 0-5 hr for dose 9 mg/kg; assay type: functional, Urine; how it was run: as §1
# [8] = tested on: Rattus norvegicus; assay: Compound was evaluated for diuretic activity determined by the ability to induce electrolytic excretion (Na+) at a time period of 0-24 hr for dose 27 mg/kg; assay type: functional, Urine; how it was run: as §1
# [9] = tested on: Rattus norvegicus; assay: Compound was evaluated for diuretic activity determined by the ability to induce electrolytic excretion (Na+) at a time period of 0-24 hr for dose 3 mg/kg; assay type: functional, Urine; how it was run: as §1
# [10] = tested on: Rattus norvegicus; assay: Compound was evaluated for diuretic activity determined by the ability to induce electrolytic excretion (Na+) at a time period of 0-24 hr for dose 81 mg/kg; assay type: functional, Urine; how it was run: as §1
# [11] = tested on: Rattus norvegicus; assay: Compound was evaluated for diuretic activity determined by the ability to induce electrolytic excretion (Na+) at a time period of 0-24 hr for dose 9 mg/kg; assay type: functional, Urine; how it was run: as §1
# [12] = tested on: Rattus norvegicus; assay: Compound was evaluated for diuretic activity determined by the ability to induce electrolytic excretion (Na+) at a time period of 0-5 hr for dose 27 mg/kg; assay type: functional, Urine; how it was run: as §1
# [13] = tested on: Rattus norvegicus; assay: Compound was evaluated for diuretic activity determined by the ability to induce electrolytic excretion (Na+) at a time period of 0-5 hr for dose 3 mg/kg; assay type: functional, Urine; how it was run: as §1
# [14] = tested on: Rattus norvegicus; assay: Compound was evaluated for diuretic activity determined by the ability to induce electrolytic excretion (Na+) at a time period of 0-5 hr for dose 81 mg/kg; assay type: functional, Urine; how it was run: as §1
# [15] = tested on: Rattus norvegicus; assay: Compound was evaluated for diuretic activity determined by the ability to induce electrolytic excretion (Na+) at a time period of 0-5 hr for dose 9 mg/kg; assay type: functional, Urine; how it was run: as §1
# [16] = tested on: Rattus norvegicus; assay: Urine volumes was determined at time period of 0-5 hours for dose 27 mg/kg; assay type: functional
# How it was run: (§2)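 Female Sprague-Dawley rats (160-170 g) were dosed orally at 3-81 mg/kg, with a placebo group. Housing was three rats per cage and three cages per dose. Urinary Na+, K+ and Cl- (mequiv × 100) and urine volume were measured over 0-5 h and 0-24 h.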
# [17] = tested on: Rattus norvegicus; assay: Urine volumes was determined at time period of 0-5 hours for dose 9 mg/kg; assay type: functional; how it was run: as §2
# [18] = tested on: Rattus norvegicus; assay: Compound was evaluated for diuretic activity determined by the ability to induce electrolytic excretion (Cl-) at a time period of 0-24 hr for dose 27 mg/kg; assay type: functional, Urine; how it was run: as §1
# [19] = tested on: Rattus norvegicus; assay: Compound was evaluated for diuretic activity determined by the ability to induce electrolytic excretion (Cl-) at a time period of 0-24 hr for dose 3 mg/kg; assay type: functional, Urine; how it was run: as §1
# [20] = tested on: Rattus norvegicus; assay: Compound was evaluated for diuretic activity determined by the ability to induce electrolytic excretion (Cl-) at a time period of 0-24 hr for dose 81 mg/kg; assay type: functional, Urine; how it was run: as §1
# [21] = tested on: Rattus norvegicus; assay: Compound was evaluated for diuretic activity determined by the ability to induce electrolytic excretion (Cl-) at a time period of 0-24 hr for dose 9 mg/kg; assay type: functional, Urine; how it was run: as §1
# [22] = tested on: Rattus norvegicus; assay: Compound was evaluated for diuretic activity determined by the ability to induce electrolytic excretion (Cl-) at a time period of 0-5 hr for dose 3 mg/kg; assay type: functional, Urine; how it was run: as §1
# [23] = tested on: Rattus norvegicus; assay: Compound was evaluated for diuretic activity determined by the ability to induce electrolytic excretion (Cl-) at a time period of 0-5 hr for dose 81 mg/kg; assay type: functional, Urine; how it was run: as §1
# [24] = tested on: Rattus norvegicus; assay: Compound was evaluated for diuretic activity determined by the ability to induce electrolytic excretion (Cl-) at a time period of 0-5 hr for dose 9 mg/kg; assay type: functional, Urine; how it was run: as §1
# [25] = tested on: Rattus norvegicus; assay: Compound was evaluated for diuretic activity determined by the ability to induce electrolytic excretion (K+) at a time period of 0-24 hr for dose 27 mg/kg; assay type: functional, Urine; how it was run: as §1
# [26] = tested on: Rattus norvegicus; assay: Urine volumes was determined in Sprague-Dawley rats was determined at time period of 0-5 hours at 9 mg/kg; assay type: functional; how it was run: as §1
# [27] = tested on: Rattus norvegicus; assay: Urine volumes in Sprague-Dawley rats was determined at time period of 0-5 hours at 3 mg/kg; assay type: functional; how it was run: as §1
# [28] = tested on: Rattus norvegicus; assay: Urine volumes in Sprague-Dawley rats was determined at time period of 0-5 hours at 81 mg/kg; assay type: functional; how it was run: as §1
# [29] = tested on: Rattus norvegicus; assay: Urine volumes in Sprague-Dawley rats was determined at time period of 0-5 hours at 27 mg/kg; assay type: functional; how it was run: as §1
# [30] = tested on: Rattus norvegicus; assay: Compound was evaluated for diuretic activity determined by the ability to induce electrolytic excretion (Cl-) at a time period of 0-5 hr for dose 27 mg/kg; assay type: functional, Urine; how it was run: as §1
# [31] = tested on: Canis familiaris; assay: Diuretic activity in mongrel dog was determined by the ability to induce electrolytic excretion (K+) at a time period of 0-5 hr after administration of 5 mg/kg dose.
# [32] = tested on: Canis familiaris; assay: Diuretic activity in mongrel dog was determined by the ability to induce electrolytic excretion (Na+) at a time period of 0-5 hr after administration of 5 mg/kg dose.
# [33] = tested on: Canis familiaris; assay: Diuretic activity in mongrel dog was determined by the ability of compound to induce electrolytic excretion (CL-) at a time period of 0-5 hr after administration of 5 mg/kg dose.
compound,measurement,setting,value
CN(C)c1nc(N)c(-c2nc(N)no2)nc1Cl,Diuretic effect,[1],97
same,Diuretic effect,[2],53
same,Diuretic effect,[3],83
same,Diuretic effect,[4],1
same,Diuretic effect,[5],2
same,Diuretic effect,[6],1
same,Diuretic effect,[7],2
same,Diuretic effect,[8],341
same,Diuretic effect,[9],202
same,Diuretic effect,[10],352
same,Diuretic effect,[11],258
same,Diuretic effect,[12],107
same,Diuretic effect,[13],64
same,Diuretic effect,[14],108
same,Diuretic effect,[15],88
same,Diuretic effect,[16],0.6
same,Diuretic effect,[17],7.2
same,Diuretic effect,[18],270
same,Diuretic effect,[19],170
same,Diuretic effect,[20],267
same,Diuretic effect,[21],200
same,Diuretic effect,[22],40
same,Diuretic effect,[23],57
same,Diuretic effect,[24],48
same,Diuretic effect,[25],82
same,Urine volume,[26],32 mL
same,Urine volume,[27],28 mL
same,Urine volume,[28],30 mL
same,Urine volume,[29],31 mL
same,Diuretic effect,[30],63
same,Diuretic effect,[31],0.6
same,Diuretic effect,[32],7.2
same,Diuretic effect,[33],3
